Activity calls are given as the source filed them. The rule behind the calls is not given here.
Experiments:
Mesenchymal stem cells [1] = assay: Induction of osteogenesis differentiation in human Mesenchymal stem cells at 1 uM incubated for 21 days by Alizarin Red S staining-based microscopic analysis; format: functional, cell-based; settings: time 21.0 day
Mesenchymal stem cells [2] = assay: Induction of adipogenesis differentiation in human Mesenchymal stem cells at 1 uM incubated for 21 days by […] staining-based microscopic analysis; format: functional, cell-based; settings: time 21.0 day
Mesenchymal stem cells [3] = assay: Induction of adipogenesis differentiation in human Mesenchymal stem cells at 10 uM incubated for 21 days by […] staining-based microscopic analysis; format: functional, cell-based; settings: time 21.0 day
Mesenchymal stem cells [4] = assay: Induction of adipogenesis differentiation in human Mesenchymal stem cells at 20 uM incubated for 21 days by […] staining-based microscopic analysis; format: functional, cell-based; settings: time 21.0 day
Mesenchymal stem cells [5] = assay: Induction of osteogenesis differentiation in human Mesenchymal stem cells at 10 uM incubated for 21 days by Alizarin Red S staining-based microscopic analysis; format: functional, cell-based; settings: time 21.0 day
Mesenchymal stem cells [6] = assay: Induction of osteogenesis differentiation in human Mesenchymal stem cells at 20 uM incubated for 21 days by Alizarin Red S staining-based microscopic analysis; format: functional, cell-based; settings: time 21.0 day
[7] = target: T1, Peroxisome proliferator-activated receptor alpha (Homo sapiens, UniProt Q07869); assay: Agonist activity at human PPARalpha transfected in COS-7 cells assessed luciferase activity measured after 24 hrs by cell based luciferase transactivation assay
T1 sequence (Q07869 whole entry): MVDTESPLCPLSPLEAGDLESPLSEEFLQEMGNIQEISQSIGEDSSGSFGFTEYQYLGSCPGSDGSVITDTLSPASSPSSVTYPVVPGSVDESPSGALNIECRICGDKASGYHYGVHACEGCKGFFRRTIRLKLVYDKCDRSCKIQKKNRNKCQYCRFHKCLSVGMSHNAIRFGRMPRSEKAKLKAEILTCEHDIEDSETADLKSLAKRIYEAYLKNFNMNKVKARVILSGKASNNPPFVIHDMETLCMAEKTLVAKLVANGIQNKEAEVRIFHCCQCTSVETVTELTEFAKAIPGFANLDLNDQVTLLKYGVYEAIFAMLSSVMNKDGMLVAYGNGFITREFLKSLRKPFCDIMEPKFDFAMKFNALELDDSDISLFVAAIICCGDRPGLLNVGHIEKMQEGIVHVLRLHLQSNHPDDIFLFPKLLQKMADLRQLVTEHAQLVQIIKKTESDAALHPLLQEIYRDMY
How it was run: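 Transient transfection of COS-7 cells with human PPARα, PPARγ or PPARδ plus luciferase reporter; constitutive Renilla luciferase also read. Three or more independent experiments in triplicate (N ≥ 9).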

[8] = target: T2, Peroxisome proliferator-activated receptor delta (Homo sapiens, UniProt Q03181); assay: Agonist activity at human PPARdelta transfected in COS-7 cells assessed luciferase activity measured after 24 hrs by cell based luciferase transactivation assay
T2 sequence (Q03181 whole entry): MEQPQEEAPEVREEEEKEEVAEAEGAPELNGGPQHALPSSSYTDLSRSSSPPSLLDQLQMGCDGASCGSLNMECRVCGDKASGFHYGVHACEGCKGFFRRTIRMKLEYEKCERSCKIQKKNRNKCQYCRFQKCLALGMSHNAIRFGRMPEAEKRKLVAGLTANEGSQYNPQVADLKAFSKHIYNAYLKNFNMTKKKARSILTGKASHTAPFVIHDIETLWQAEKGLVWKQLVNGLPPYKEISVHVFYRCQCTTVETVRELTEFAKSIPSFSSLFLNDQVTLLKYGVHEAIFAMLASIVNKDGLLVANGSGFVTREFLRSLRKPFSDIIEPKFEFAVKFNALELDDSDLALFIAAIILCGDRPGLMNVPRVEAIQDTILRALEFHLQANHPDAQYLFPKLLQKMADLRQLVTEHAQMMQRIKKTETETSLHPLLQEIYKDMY

[9] = target: T3, Peroxisome proliferator-activated receptor gamma (Homo sapiens, UniProt P37231); assay: Agonist activity at human PPARgamma transfected in COS-7 cells assessed luciferase activity measured after 24 hrs by cell based luciferase transactivation assay
T3 sequence (P37231 whole entry): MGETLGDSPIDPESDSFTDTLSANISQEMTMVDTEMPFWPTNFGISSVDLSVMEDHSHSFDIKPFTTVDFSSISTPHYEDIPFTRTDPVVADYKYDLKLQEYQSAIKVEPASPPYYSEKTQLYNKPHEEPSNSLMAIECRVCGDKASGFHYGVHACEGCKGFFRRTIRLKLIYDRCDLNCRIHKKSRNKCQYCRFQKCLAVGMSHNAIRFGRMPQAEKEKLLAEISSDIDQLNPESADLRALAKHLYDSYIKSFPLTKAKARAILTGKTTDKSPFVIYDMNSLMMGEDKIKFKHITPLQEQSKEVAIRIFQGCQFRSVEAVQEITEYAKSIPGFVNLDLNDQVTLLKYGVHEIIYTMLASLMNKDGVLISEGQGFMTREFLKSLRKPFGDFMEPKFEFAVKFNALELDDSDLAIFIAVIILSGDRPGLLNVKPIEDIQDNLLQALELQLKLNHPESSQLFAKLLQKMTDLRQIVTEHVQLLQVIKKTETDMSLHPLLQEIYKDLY

Mus musculus [10] = assay: Antiosteoporotic activity against OVX-induced bone loss C57BL/6 mouse model assessed as increase in trabecular bone density at 10 mg/kg, po for 6 weeks by microcomputed tomography method relative to sham treated control; format: functional, organism-based
How it was run: (§1)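 Female C57BL/6 mice ovariectomized at 12 weeks of age; sham-operated group kept ovaries intact. After recovery, daily oral gavage of compound or vehicle for 6 weeks, sacrifice at 22 weeks of age. Distal femur trabecular structure analysed by micro-computed tomography, including bone volume/total volume, compared with sham mice; GW0742 as positive control.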

Mus musculus [11] = assay: Antiosteoporotic activity against OVX-induced bone loss C57BL/6 mouse model assessed as increase in ratio of bone volume to total volume at 10 mg/kg, po for 6 weeks by microcomputed tomography method relative to sham treated control; format: functional, organism-based; how it was run: as §1
Mus musculus [12] = assay: Antiosteoporotic activity against OVX-induced bone loss C57BL/6 mouse model assessed as increase in microarchitectures at 10 mg/kg, po for 6 weeks by microcomputed tomography method relative to sham treated control; format: functional, organism-based; how it was run: as §1
[13] = Glutathione reactivity at pH 7.4 assessed as compound remaining measured after 24 hrs by LC-MS/MS method; format: physicochemical; settings: pH 7.4, 24 h
How it was run: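 Substrate incubated in triplicate with 10-fold excess glutathione in pH 7.4 phosphate buffer containing 50% methanol at 25 °C for up to 24 h. Substrate loss followed at several time points by LC-MS/MS, which also confirmed the structure of glutathione conjugates.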

Mesenchymal stem cells [14] = assay: Cytotoxicity against human Mesenchymal stem cells expressing human PPARdelta assessed as morphological changes at 50 uM by microscopy analysis; format: cell-based
[15] = Cytotoxicity against human HEK293T/17 cells assessed as reduction in cell viability at 10 to 100 uM measured after 24 hrs by MTT assay; format: cell-based; settings: hek293t/17, 24 h, dose 10-100 µM
How it was run: (§2)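 HEK 293T/17 cultures exposed to agent for 24 h or 72 h; viability by MTT. Controls: H2O2 (toxic positive), plain medium, vehicle at 0.1% DMSO corresponding to the 100 μM dose; doses by serial dilution in medium. Quadruplicate (N = 4), mean with SD; two-tailed P versus 0 μM. Viability <70% taken as relevant to human toxicity.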

[16] = Cytotoxicity against human HEK293T/17 cells assessed as reduction in cell viability at 10 to 100 uM measured after 72 hrs by MTT assay; format: cell-based; settings: hek293t/17, 72 h, dose 10-100 µM; how it was run: as §2
L929 [17] = assay: Cytotoxicity against mouse L929 cells assessed as reduction in cell viability at 100 uM; format: cell-based; settings: l929, 100 µM
L929 [18] = assay: Cytotoxicity against mouse L929 cells assessed as reduction in cell viability at 1 to 100 uM measured after 72 hrs; format: cell-based; settings: l929, 72 h, dose 1-100 µM
[19] = Toxicity in OVX-induced bone loss C57BL/6 mouse model assessed as change in body weight at 10 mg/kg, po for 6 weeks; format: organism-based; settings: in vivo, 1008 h
How it was run: (§3)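 OVX C57BL/6 females (surgery at 12 weeks, sham controls) dosed daily by oral gavage for 6 weeks. Gross toxicity monitored during dosing as weight, behaviour, eating and other habits versus controls.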

[20] = Toxicity in OVX-induced bone loss C57BL/6 mouse model assessed as change in behaviour at 10 mg/kg, po for 6 weeks; format: organism-based; settings: in vivo, 1008 h; how it was run: as §3
[21] = Toxicity in OVX-induced bone loss C57BL/6 mouse model assessed as change in eating at 10 mg/kg, po for 6 weeks; format: organism-based; settings: in vivo, 1008 h; how it was run: as §3
[22] = test system: PPARdelta (human, expressed in COS-7 cells); assay: Cell toxicity index, ratio of CT50 to EC50 for agonist activity at human PPARdelta expressed in COS-7 cells; settings: monkey
[23] = test system: COS-7 (Chlorocebus aethiops); assay: Cytotoxicity against COS-7 cells expressing human PPARdelta assessed as morphological changes at lower concentration by microscopy analysis; settings: monkey
[24] = target: T4, Peroxisome proliferator-activated receptor alpha (Homo sapiens) (UniProt Q07869); assay: Agonist activity at human PPARalpha transfected in COS-7 cells assessed maximum luciferase activity measured after 24 hrs by cell based luciferase transactivation assay relative to gemfibrozil; settings: filed as agonist
T4 sequence (whole entry): T1 sequence (Q07869 whole entry)
How it was run: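 Transient transfection of COS-7 cells with human PPARα, PPARγ or PPARδ plus luciferase reporter; constitutive Renilla luciferase also read. […] Three or more independent experiments in triplicate (N ≥ 9).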

[25] = Cytotoxicity against human HEK293T/17 cells assessed as reduction in cell viability incubated for 24 hrs by MTT assay; format: cell-based; settings: hek293t/17, 24 h
How it was run: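 HEK 293T/17 cultures were exposed to drug for 24 h and viability was read by standard MTT. Doses came from serial dilution in medium, top dose 100 μM. Controls were medium only, a DMSO vehicle at its highest level (0.1% in medium before adding to cells), and H2O2 as a toxic control. Runs were in quadruplicate (N = 4), reported as mean with SD and compared to 0 μM by two-tailed P.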

Structure (SMILES) | Activity (Mesenchymal stem cells [1]) | Activity (Mesenchymal stem cells [2]) | Activity (Mesenchymal stem cells [3]) | Activity (Mesenchymal stem cells [4]) | Activity (Mesenchymal stem cells [5]) | Activity (Mesenchymal stem cells [6]) | EC50 [8] | Activity (Mus musculus [10]) | Activity (Mus musculus [11]) | Activity (Mus musculus [12]) | Stability [13] | Activity (Mesenchymal stem cells [14]) | Activity [16] | Activity (L929 [17]) | Activity (L929 [18]) | Activity [19] | Activity [20] | Activity [21] | selectivity ratio [22] | EC50 ([7]; read-out: EC50) | other results
Cc1cc(N(C)Cc2sc(-c3ccc(C(F)(F)F)cc3)nc2C)ccc1/C=C/C(=O)O | Active | inactive | inactive | inactive | Active | Active | 0.335 µM | Active | Active | Active | Stable | Toxic | Toxic | Non-Toxic | Toxic | Toxic | Toxic | Toxic | 250 |  | EC50 ([7]; cos-7): Not Active; EC50 ([9]; cos-7): Not Active; Activity [15]: Toxic; Activity [23]: Non-Toxic
Cc1cc(SCc2sc(-c3ccc(C(F)(F)F)c(F)c3)nc2C)ccc1OCC(=O)O | Active | inactive | inactive |  | Active |  |  | Active |  |  |  | Toxic | Toxic | Toxic | Toxic |  |  |  |  | 2.5 µM | EC50 ([9]; read-out: EC50): 9.53 µM; Emax [24]: > 108%; Activity [25]: Toxic
Cc1nc(-c2ccc(C(F)(F)F)c(F)c2)sc1CSc1ccc(/C=C/C(=O)O)cc1 | Active | inactive | inactive | inactive | Active | Active | 0.134 µM |  | Active | Active | Stable |  | Toxic | Toxic | Toxic | Toxic | Toxic | Toxic | 1350 | 0.915 µM | EC50 ([9]; read-out: EC50): 1.3 µM; Emax [24]: 163%

Source: ChEMBL document CHEMBL5032493, “Synthesis and Evaluation of PPARδ Agonists That Promote Osteogenesis in a Human Mesenchymal Stem Cell Culture and in a Mouse Model of Human Osteoporosis” (J Med Chem, 2021)
